Data set [1] is described as follows: melting temperature; fluorescence melt of hairpins on a sequencing array, two-state fit, raised by 9.35 °C to match UV melts. The conditions noted are these: sodium 0.088 M. Put shortly: (§1)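 Bootstrapped two-state fits yielded melting temperature and folding enthalpy for library hairpins. Cy3 fluorescence, with annealed Cy3 and quencher oligos, was imaged on a sequenced MiSeq flow cell in 50 mM Na-HEPES pH 8.0, 25 mM NaCl in 2.5 °C steps up to 60 °C, and normalised to pre-quench Cy3 and to control constructs. Four replicates were combined by inverse variance, and fitted temperatures were raised by 9.35 °C to match UV melts.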

Data set [2] is described as follows: folding enthalpy; higher = less favourable; fluorescence melt of hairpins on a sequencing array, two-state fit. The conditions noted are these: sodium 0.088 M. Put shortly:
as §1

For the sequence GCTACCTCGAAAGAGAGC (((..(((....)))))), in data set [1], the Tm was found to be 30.1 °C. In addition, the folding enthalpy in data set [2] is -16.3 kcal/mol.
The corresponding values for GCTACGCGAAAGCAGAGC (((..((....))..))) are 48.4 °C and -18.7 kcal/mol.
For GCTACGCGAAAGCCCAGC (((..((....))..))), in data set [1], the Tm was 33.3 °C. In addition, in data set [2], the folding enthalpy was -6.89 kcal/mol.
The corresponding values for GCTACGCGAAAGCCTGGC ((.(.((....)).).)) are 34.4 °C and -13.4 kcal/mol.
Regarding GCTACGCGAAAGCGAGGC ((..(((....)))..)), the Tm in data set [1] was found to be 53.3 °C. In data set [2], the folding enthalpy is -15.1 kcal/mol.
Turning to GCTACGCGAAAGCGATGC ((..(((....)))..)), in data set [1], the Tm turned out to be 50 °C. In addition, the folding enthalpy in data set [2] is -18.3 kcal/mol.
For GCTACGCGAAAGCGCGGC ((..(((....)))..)) the same measures were 51 °C and -16.1 kcal/mol.
The corresponding values for GCTACGCGAAAGCGCTGC ((..(((....)))..)) are 43.5 °C and -15.2 kcal/mol.
For GCTACGGGAAACCACAGC (((..((....))..))) the same measures were 36 °C and -21.4 kcal/mol.
As to GCTACTGGAAACAGTGGC ((.((((....)))).)), the Tm in data set [1] worked out at 51.7 °C. Also, the folding enthalpy in data set [2] was -38.3 kcal/mol.
For GCTAGACCGAAAGGTAGC (((..(((....)))))) the same measures were 44.1 °C and -19.2 kcal/mol.
Regarding GCTAGACGAAAGTCCAGC (((.(((....))).))), in data set [1], the Tm is 47.6 °C. Moreover, the folding enthalpy in data set [2] was -24.9 kcal/mol.
For GCTAGAGGAAACCCTAGC (((((.(....).))))) the same measures were 41.4 °C and -31.2 kcal/mol.
Turning to GCTAGCCGAAAGGCGAGC (((.(((....))).))), the Tm in data set [1] came out at 67.2 °C. In data set [2], the folding enthalpy was -30.9 kcal/mol.
For GCTAGCGAAAGCTAGAGC ((((((....)))..))) the same measures were 55 °C and -13.2 kcal/mol.
As for GCTAGCGAAAGCTCAGC ((((((....))).))), in data set [1], the Tm was 48.9 °C. Also, in data set [2], the folding enthalpy was -19.6 kcal/mol.
In the case of GCTAGCGAAAGCTTAGC ((((((....))).))), the Tm in data set [1] is 52.5 °C. In addition, in data set [2], the folding enthalpy was -22.1 kcal/mol.
For GCTAGCGGAAACGCTGGC ((.((((....)))).)) the same measures were 60.3 °C and -33.3 kcal/mol.
For GCTAGGCGAAAGCCAGC (((.(((....)))))) the same measures were 62.9 °C and -21.7 kcal/mol.
For GCTAGGCGAAAGCCATGC ((..(((....)))..)) the same measures were 53.5 °C and -17.7 kcal/mol.
With GCTAGGCGAAAGCGGAGC (((..((....))..))), in data set [1], the Tm was 42.4 °C. The folding enthalpy in data set [2] is -20.1 kcal/mol.
With GCTAGGCGAAAGCTGAGC (((..((....))..))), the Tm in data set [1] is 53.6 °C. Moreover, the folding enthalpy in data set [2] is -18.2 kcal/mol.
The corresponding values for GCTAGGGGAAACCTTGGC ((.(.((....)).).)) are 34.4 °C and -23.8 kcal/mol.
With GCTAGGGGAAACTCTAGC (((((.(....).))))), the Tm in data set [1] was determined as 47.7 °C. Besides, the folding enthalpy in data set [2] is -34.8 kcal/mol.
Turning to GCTAGTGGAAACACTAAC (.(((((....))))).), the Tm in data set [1] was 32.5 °C. Also, in data set [2], the folding enthalpy is -15.2 kcal/mol.
For GCTAGTGGAAACACTAGC (((((((....))))))) the same measures were 61.9 °C and -47.7 kcal/mol.
The corresponding values for GCTAGTGGAAACACTGGC ((.((((....)))).)) are 51.7 °C and -32.2 kcal/mol.
For GCTAGTGGAAACGCTAGC (((((.(....).))))) the same measures were 52.3 °C and -40.4 kcal/mol.
Consider GCTAGTGGAAACGTTAGC ((((..(....)..)))), for which the Tm in data set [1] came to 36.4 °C. Besides, in data set [2], the folding enthalpy was -20.1 kcal/mol.
For GCTATCCCGAAAGGGAGC (((..(((....)))))) the same measures were 38.9 °C and -11.7 kcal/mol.
The corresponding values for GCTATCCGAAAGGAGAGC (((.(((....))).))) are 58.6 °C and -38.9 kcal/mol.
With GCTATCGAAAGATATAGC ((((((....)))..))), the Tm in data set [1] is 36.1 °C. Besides, the folding enthalpy in data set [2] was -25.1 kcal/mol.
As for GCTATCGAAAGATCTAGC ((((((....)))..))), the Tm in data set [1] amounted to 26.1 °C. Also, in data set [2], the folding enthalpy is -11.8 kcal/mol.
The corresponding values for GCTATCGAAAGATGCAGC ((((((....)))..))) are 35.8 °C and -18.3 kcal/mol.
Take GCTATCGAAAGATGTAGC ((((((....)))..))): the Tm in data set [1] was determined as 36.9 °C. Also, in data set [2], the folding enthalpy was -28.9 kcal/mol.
Consider GCTATCGAAAGATTAGC ((((((....))).))), for which the Tm in data set [1] is 42.7 °C. Also, the folding enthalpy in data set [2] was -26.1 kcal/mol.
For GCTATCGGAAACGACAGC (((.(((....))).))) the same measures were 43.8 °C and -30.9 kcal/mol.

These data come from the array DNA melting data of Ke et al. (doi:10.1101/2024.01.08.574731).
